Source: ChEMBL document CHEMBL1155250, “Novel 1-aminoethyl-3-arylsulfonyl-1H-pyrrolo[2,3-b]pyridines are potent 5-HT(6) agonists” (Bioorg Med Chem, 2009)

Key:
[1] = target: T1, 5-hydroxytryptamine receptor 6 (Homo sapiens, UniProt P50406); assay: Antagonist activity at human cloned 5HT6 receptor expressed in HeLa cells assessed as inhibition of adenylyl cyclase activity by RIA; format: functional, cell-based
[2] = target: T1, 5-hydroxytryptamine receptor 6; assay: Antagonist activity at human cloned 5HT6 receptor expressed in HeLa cells assessed as inhibition of adenylyl cyclase activity by RIA relative to serotonin; format: functional, cell-based
[3] = target: T1, 5-hydroxytryptamine receptor 6; assay: Agonist activity at human cloned 5HT6 receptor expressed in HeLa cells assessed as induction of adenylyl cyclase activity by RIA; format: functional, cell-based
Method in brief: (§1)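 Transfected HeLa cells expressing human 5-HT6 were washed with Krebs buffer and preincubated 5 min at 37 °C in Krebs with 500 µM IBMX. They were then stimulated 10 min at 37 °C with compound over 0.1–10000 nM. Agonist potency came from concentration–response curves, and percent efficacy was taken relative to a serotonin maximal response.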

[4] = target: T1, 5-hydroxytryptamine receptor 6; assay: Agonist activity at human cloned 5HT6 receptor expressed in HeLa cells assessed as induction of adenylyl cyclase activity by RIA relative to serotonin; format: functional, cell-based; method in brief: as §1
[5] = target: T1, 5-hydroxytryptamine receptor 6; assay: Displacement of [3H]LSD from human cloned 5HT6 receptor expressed in HeLa cells; format: cell-based
Method in brief: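 Radioligand binding used human 5-HT6 receptor stably expressed in HeLa cells with [3H]LSD as the radioligand. Affinity is reported as Ki.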

[6] = organism: Homo sapiens; assay: Selectivity ratio of IC50 for human cloned 5HT7 receptor to human cloned 5HT6 receptor
[7] = organism: Homo sapiens; assay: Selectivity ratio of IC50 for human cloned dopamine D3 receptor to human cloned 5HT6 receptor
[8] = organism: Homo sapiens; assay: Selectivity ratio of IC50 for human cloned 5HT2A receptor to human cloned 5HT6 receptor
[9] = organism: Homo sapiens; assay: Selectivity ratio of IC50 for human cloned 5HT1B receptor to human cloned 5HT6 receptor
[10] = organism: Homo sapiens; assay: Selectivity ratio of IC50 for human cloned dopamine D4 receptor to human cloned 5HT6 receptor
[11] = target: T2, 5-hydroxytryptamine receptor 1F (Homo sapiens) (UniProt P30939); assay: Displacement of [3H]5-HT from human cloned 5HT1F receptor expressed in CHO cells at 1 uM; format: cell-based
T2 sequence (whole entry): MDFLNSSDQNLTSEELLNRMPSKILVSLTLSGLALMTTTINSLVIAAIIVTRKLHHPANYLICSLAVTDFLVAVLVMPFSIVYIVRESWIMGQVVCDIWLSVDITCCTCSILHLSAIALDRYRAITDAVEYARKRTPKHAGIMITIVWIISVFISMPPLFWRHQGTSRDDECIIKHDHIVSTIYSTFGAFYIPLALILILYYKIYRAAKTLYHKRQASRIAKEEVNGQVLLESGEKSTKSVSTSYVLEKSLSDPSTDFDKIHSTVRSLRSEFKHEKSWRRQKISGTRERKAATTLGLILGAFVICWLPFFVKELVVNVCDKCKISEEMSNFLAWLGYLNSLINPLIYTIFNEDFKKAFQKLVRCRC
Method in brief: (§2)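 Human 5-HT1B, 5-HT1D and 5-HT1F receptors were stably expressed in CHO cells and labelled with [3H]-5-HT. Results are given as percent inhibition at a single 1 µM concentration.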

[12] = organism: Homo sapiens; assay: Selectivity ratio of IC50 for human cloned dopamine D2 receptor to human cloned 5HT6 receptor
[13] = organism: Homo sapiens; assay: Selectivity ratio of IC50 for human cloned 5HT1D receptor to human cloned 5HT6 receptor
[14] = target: T3, 5-hydroxytryptamine receptor 2C (Homo sapiens, UniProt P28335); assay: Displacement of [3H]5-HT from human cloned 5HT2C receptor expressed in CHO cells; format: cell-based
T3 sequence (P28335 whole entry): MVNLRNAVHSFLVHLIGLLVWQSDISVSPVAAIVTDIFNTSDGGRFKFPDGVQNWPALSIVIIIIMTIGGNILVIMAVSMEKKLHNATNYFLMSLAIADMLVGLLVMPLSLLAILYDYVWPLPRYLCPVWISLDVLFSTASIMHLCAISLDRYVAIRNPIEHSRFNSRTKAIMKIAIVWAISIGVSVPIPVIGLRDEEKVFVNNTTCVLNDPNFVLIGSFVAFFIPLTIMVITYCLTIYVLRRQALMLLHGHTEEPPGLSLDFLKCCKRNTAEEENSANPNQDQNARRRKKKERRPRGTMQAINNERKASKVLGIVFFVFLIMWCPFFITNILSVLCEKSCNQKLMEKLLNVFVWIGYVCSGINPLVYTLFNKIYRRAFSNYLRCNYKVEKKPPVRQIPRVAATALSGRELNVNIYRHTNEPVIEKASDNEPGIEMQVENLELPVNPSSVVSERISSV
Method in brief: (§3)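 Binding selectivity used stably expressed human receptors, 5-HT in CHO cells and dopamine in CHO-K1. Radioligands: [125I]DOI for 5-HT2A (agonist radioligand), [3H]-5-HT for 5-HT2C, [3H]LSD for 5-HT7, [3H]spiperone for D2, D3 and D4. Values are IC50 in nM.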

[15] = target: 5-hydroxytryptamine receptor 2A (Homo sapiens, UniProt P28223); assay: Displacement of [125I]DOI from human cloned 5HT2A receptor expressed in CHO cells; format: cell-based; method in brief: as §3
Sequence of 5-hydroxytryptamine receptor 2A (P28223 whole entry): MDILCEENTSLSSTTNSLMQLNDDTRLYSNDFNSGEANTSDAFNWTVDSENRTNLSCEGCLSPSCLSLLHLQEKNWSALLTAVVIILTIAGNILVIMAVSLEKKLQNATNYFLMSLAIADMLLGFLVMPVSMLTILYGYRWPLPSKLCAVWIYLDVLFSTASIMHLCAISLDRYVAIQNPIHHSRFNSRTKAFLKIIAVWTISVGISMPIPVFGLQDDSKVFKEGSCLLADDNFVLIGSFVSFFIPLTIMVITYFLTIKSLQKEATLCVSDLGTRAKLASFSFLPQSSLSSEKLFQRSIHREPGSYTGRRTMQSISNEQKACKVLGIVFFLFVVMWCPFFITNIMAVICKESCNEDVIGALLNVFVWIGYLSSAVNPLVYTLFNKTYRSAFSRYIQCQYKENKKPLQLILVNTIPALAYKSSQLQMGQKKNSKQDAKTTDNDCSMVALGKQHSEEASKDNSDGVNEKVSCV

[16] = target: D(3) dopamine receptor (Homo sapiens, UniProt P35462); assay: Displacement of [3H]spiperone from human cloned dopamine D3 receptor expressed in CHO-K1 cells; format: cell-based; method in brief: as §3
Sequence of D(3) dopamine receptor (P35462 whole entry): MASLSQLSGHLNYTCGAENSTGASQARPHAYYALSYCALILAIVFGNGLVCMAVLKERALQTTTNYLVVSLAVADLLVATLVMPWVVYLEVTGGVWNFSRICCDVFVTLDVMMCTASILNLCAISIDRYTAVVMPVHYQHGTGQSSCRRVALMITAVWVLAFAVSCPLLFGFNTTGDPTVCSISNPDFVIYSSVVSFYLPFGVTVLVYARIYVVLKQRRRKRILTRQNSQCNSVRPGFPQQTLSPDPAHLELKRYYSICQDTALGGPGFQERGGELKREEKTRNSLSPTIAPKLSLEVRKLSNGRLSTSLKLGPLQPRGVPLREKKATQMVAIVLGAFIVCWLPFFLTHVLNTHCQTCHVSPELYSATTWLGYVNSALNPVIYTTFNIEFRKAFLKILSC

[17] = target: 5-hydroxytryptamine receptor 7 (Homo sapiens, UniProt P34969); assay: Displacement of [3H]LSD from human cloned 5HT7 receptor expressed in CHO cells; format: cell-based; method in brief: as §3
Sequence of 5-hydroxytryptamine receptor 7 (P34969 whole entry): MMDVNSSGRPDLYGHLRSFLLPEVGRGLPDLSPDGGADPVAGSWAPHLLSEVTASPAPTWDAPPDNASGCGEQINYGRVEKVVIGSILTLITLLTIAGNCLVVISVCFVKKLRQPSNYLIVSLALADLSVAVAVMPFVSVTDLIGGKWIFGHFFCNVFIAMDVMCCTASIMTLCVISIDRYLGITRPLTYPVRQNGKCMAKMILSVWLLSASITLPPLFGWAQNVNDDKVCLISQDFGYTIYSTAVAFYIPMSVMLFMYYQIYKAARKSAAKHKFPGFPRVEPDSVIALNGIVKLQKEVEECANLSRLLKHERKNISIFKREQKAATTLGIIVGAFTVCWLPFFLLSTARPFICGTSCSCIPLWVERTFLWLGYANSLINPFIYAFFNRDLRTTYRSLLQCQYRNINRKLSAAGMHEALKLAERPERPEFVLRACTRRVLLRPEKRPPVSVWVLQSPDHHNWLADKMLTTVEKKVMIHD

[18] = organism: Homo sapiens; assay: Selectivity ratio of IC50 for human cloned 5HT2C receptor to human cloned 5HT6 receptor
[19] = target: D(2) dopamine receptor (Homo sapiens, UniProt P14416); assay: Displacement of [3H]spiperone from human cloned dopamine D2 receptor expressed in CHO-K1 cells; format: cell-based; method in brief: as §3
Sequence of D(2) dopamine receptor (P14416 whole entry): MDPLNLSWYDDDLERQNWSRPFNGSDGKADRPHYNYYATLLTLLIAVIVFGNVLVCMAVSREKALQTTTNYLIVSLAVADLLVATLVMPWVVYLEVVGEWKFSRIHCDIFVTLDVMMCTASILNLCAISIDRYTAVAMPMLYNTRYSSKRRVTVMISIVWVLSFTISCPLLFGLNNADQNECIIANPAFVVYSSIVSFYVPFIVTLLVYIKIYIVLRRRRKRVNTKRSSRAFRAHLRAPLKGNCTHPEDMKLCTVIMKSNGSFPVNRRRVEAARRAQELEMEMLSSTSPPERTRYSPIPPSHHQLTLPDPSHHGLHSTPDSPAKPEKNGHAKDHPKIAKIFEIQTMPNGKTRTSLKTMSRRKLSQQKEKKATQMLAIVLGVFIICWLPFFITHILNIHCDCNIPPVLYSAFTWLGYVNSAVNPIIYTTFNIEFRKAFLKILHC

[20] = target: T4, D(4) dopamine receptor (Homo sapiens, UniProt P21917); assay: Displacement of [3H]spiperone from human cloned dopamine D4 receptor expressed in CHO-K1 cells; format: cell-based; method in brief: as §3
T4 sequence (P21917 whole entry): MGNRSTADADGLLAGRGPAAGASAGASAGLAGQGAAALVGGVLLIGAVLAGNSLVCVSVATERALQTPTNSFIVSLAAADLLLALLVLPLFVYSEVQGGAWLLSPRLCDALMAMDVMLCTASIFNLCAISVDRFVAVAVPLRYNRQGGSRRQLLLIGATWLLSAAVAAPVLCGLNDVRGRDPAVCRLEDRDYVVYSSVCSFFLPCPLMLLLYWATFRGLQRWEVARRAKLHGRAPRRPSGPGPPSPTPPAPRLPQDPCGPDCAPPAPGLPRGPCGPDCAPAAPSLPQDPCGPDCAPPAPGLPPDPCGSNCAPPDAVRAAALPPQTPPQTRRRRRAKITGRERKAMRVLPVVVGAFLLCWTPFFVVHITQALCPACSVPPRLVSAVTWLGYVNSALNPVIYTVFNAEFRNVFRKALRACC

[21] = target: 5-hydroxytryptamine receptor 1B (Homo sapiens) (UniProt P28222); assay: Displacement of [3H]5-HT from human cloned 5HT1B receptor expressed in CHO cells at 1 uM; format: cell-based; method in brief: as §2
Sequence of 5-hydroxytryptamine receptor 1B (Homo sapiens) (P28222 whole entry): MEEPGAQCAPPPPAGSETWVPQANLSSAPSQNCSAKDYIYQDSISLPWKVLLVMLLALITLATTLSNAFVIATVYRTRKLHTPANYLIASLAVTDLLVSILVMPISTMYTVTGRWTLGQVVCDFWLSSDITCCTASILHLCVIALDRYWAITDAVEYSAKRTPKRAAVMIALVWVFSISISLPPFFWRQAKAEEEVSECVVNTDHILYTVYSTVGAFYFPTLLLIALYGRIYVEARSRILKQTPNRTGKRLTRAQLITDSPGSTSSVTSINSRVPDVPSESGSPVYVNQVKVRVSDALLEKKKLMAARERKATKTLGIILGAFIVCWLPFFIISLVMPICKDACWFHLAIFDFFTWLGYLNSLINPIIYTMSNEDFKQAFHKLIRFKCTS

[22] = target: 5-hydroxytryptamine receptor 1D (Homo sapiens) (UniProt P28221); assay: Displacement of [3H]5-HT from human cloned 5HT1D receptor expressed in CHO cells at 1 uM; format: cell-based; method in brief: as §2
Sequence of 5-hydroxytryptamine receptor 1D (Homo sapiens) (P28221 whole entry): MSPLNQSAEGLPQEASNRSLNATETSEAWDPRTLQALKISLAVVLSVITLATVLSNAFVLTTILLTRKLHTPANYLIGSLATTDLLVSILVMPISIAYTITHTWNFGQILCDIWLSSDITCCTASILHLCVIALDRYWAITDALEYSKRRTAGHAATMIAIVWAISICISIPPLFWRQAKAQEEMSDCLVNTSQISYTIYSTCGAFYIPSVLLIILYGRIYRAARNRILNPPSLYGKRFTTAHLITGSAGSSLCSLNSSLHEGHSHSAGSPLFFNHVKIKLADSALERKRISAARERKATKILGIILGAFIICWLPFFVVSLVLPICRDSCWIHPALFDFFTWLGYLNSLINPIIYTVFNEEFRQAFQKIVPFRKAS

[23] = organism: Homo sapiens; assay: Selectivity ratio of IC50 for human cloned 5HT1F receptor to human cloned 5HT6 receptor

T1 sequence (P50406 whole entry): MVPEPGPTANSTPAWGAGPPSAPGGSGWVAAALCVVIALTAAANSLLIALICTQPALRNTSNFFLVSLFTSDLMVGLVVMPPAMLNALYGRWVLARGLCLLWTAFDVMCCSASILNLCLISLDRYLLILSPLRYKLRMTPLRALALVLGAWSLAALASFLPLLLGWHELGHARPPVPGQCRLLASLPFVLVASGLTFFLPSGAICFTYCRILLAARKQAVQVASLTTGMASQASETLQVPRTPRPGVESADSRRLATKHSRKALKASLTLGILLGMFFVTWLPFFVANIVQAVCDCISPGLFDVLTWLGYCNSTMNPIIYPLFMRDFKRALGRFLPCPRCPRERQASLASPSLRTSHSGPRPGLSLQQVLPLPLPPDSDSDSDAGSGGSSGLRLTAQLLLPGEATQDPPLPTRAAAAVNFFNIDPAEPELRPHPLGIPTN

| Compound | EC50 [3] | Emax [4] | Ki [5] | other results |
| --- | --- | --- | --- | --- |
| CNCCn1cc(S(=O)(=O)c2cccc(Cl)c2)c2cccnc21 | – | – | – | IC50 [1]: 8.3 nM; Imax [2]: 100% |
| CN(C)CCn1cc(S(=O)(=O)c2c(Cl)cccc2Cl)c2cccnc21 | 31 nM | 66% | – | – |
| NCCn1cc(S(=O)(=O)c2ccccc2C(F)(F)F)c2cccnc21 | 85 nM | 97% | 2.1 nM | – |
| CN(C)CCn1cc(S(=O)(=O)c2cccc3ccccc23)c2cccnc21 | 51 nM | 63% | – | Ratio IC50 [6]: > 50; Ratio IC50 [7]: > 50; Ratio IC50 [8]: > 50; Ratio IC50 [9]: > 50; Ratio IC50 [10]: > 50; inhibition [11]: 10%; Ratio IC50 [12]: > 50; Ratio IC50 [13]: > 50; IC50 [14]: 1140 nM; IC50 [15]: 938 nM; IC50 [16]: 1560 nM; IC50 [17]: 511 nM; Ratio IC50 [18]: > 50; IC50 [19]: > 5000 nM; IC50 [20]: > 5000 nM; inhibition [21]: 40%; inhibition [22]: 0%; Ratio IC50 [23]: > 50 |
| NCCn1cc(S(=O)(=O)c2cccc3ccccc23)c2cccnc21 | 63 nM | 65% | 1.6 nM | – |
| NCCn1cc(S(=O)(=O)c2cccc(C(F)(F)F)c2)c2cccnc21 | 110 nM | 83% | 2.1 nM | – |
| NCCn1cc(S(=O)(=O)c2ccccc2)c2cccnc21 | 27 nM | 100% | 5.5 nM | Ratio IC50 [6]: > 50; Ratio IC50 [7]: > 50; Ratio IC50 [8]: > 50; Ratio IC50 [9]: > 50; Ratio IC50 [10]: > 50; inhibition [11]: 14%; Ratio IC50 [12]: > 50; Ratio IC50 [13]: > 50; IC50 [14]: > 5000 nM; IC50 [15]: > 5000 nM; IC50 [16]: > 5000 nM; IC50 [17]: > 5000 nM; Ratio IC50 [18]: > 50; IC50 [19]: > 5000 nM; IC50 [20]: > 5000 nM; inhibition [21]: 11%; inhibition [22]: 16%; Ratio IC50 [23]: > 50 |
| Cc1c(S(=O)(=O)c2ccccc2)c2cccnc2n1CCN(C)C | 47 nM | 100% | 4.7 nM | – |
| CN(C)CCn1cc(S(=O)(=O)c2cc(Cl)ccc2Cl)c2cccnc21 | – | – | 11.7 nM | IC50 [1]: 15 nM; Imax [2]: 97% |
| CNCCn1cc(S(=O)(=O)c2c(Cl)nc3sccn23)c2cccnc21 | – | – | 0.9 nM | IC50 [1]: 5.4 nM; Imax [2]: 89% |
| NCCn1cc(S(=O)(=O)c2ccc(F)cc2)c2cccnc21 | 166 nM | 100% | – | – |
| NCCn1cc(S(=O)(=O)c2ccccc2)c2ccccc21 | 178 nM | 67% | – | – |
| NCCn1cc(S(=O)(=O)c2cccc(Cl)c2)c2cccnc21 | 18 nM | 94% | 2 nM | IC50 [14]: 44 nM; IC50 [15]: 11 nM; IC50 [16]: > 5000 nM; IC50 [17]: 1360 nM; IC50 [19]: > 5000 nM; IC50 [20]: > 5000 nM |
| NCCn1cc(S(=O)(=O)c2cccc(F)c2)c2cccnc21 | 24 nM | 100% | 4.7 nM | – |
| CN(C)CCn1cc(S(=O)(=O)c2ccccc2)c2cccnc21 | 25 nM | 94% | – | – |
| NCCn1cc(S(=O)(=O)c2cc(Cl)cc(Cl)c2)c2cccnc21 | 35 nM | 65% | 2.9 nM | – |
| CN(C)CCn1cc(S(=O)(=O)c2ccc(F)cc2)c2cccnc21 | 30 nM | 84% | 45 nM | – |
| CNCCn1cc(S(=O)(=O)c2cccc(F)c2)c2cccnc21 | – | – | – | IC50 [1]: 6.2 nM; Imax [2]: 93% |
| Cc1c(S(=O)(=O)c2ccccc2)c2cccnc2n1CCN | 20 nM | 85% | 4.2 nM | – |
| CN(C)CCn1cc(S(=O)(=O)c2ccccc2)c2ccccc21 | 366 nM | 63% | – | – |
| CN(C)CCn1cc(S(=O)(=O)c2ccc(Cl)s2)c2cccnc21 | 32 nM | 93% | 3.3 nM | – |
| CN(C)CCn1cc(S(=O)(=O)c2c(Cl)nc3sccn23)c2cccnc21 | 120 nM | 71% | 0.9 nM | – |
| CN(C)CCn1cc(S(=O)(=O)c2cccs2)c2cccnc21 | 154 nM | 74% | – | – |
| CN(C)CCn1cc(S(=O)(=O)c2cc(Cl)cc(Cl)c2)c2cccnc21 | 28 nM | 80% | 4.3 nM | – |
